Assay results as given in ChEMBL document CHEMBL4689842, “EUbOPEN Chemogenomics Library wave 1” (2021).

System: U2OS
Assay: Multiplex assay against U2OS
Assay type: toxicity, cell-based
Conditions: human
Method in brief: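 Cells were classed with CellPathfinder machine-learning gating, first as Hoechst high-intensity objects or normal cells, then (normal cells) as healthy, pyknosed or fragmented nuclei, and finally (pyknosed cells) as mitotic or apoptotic. Staining of live cells at seeding used Hoechst33342, BioTracker Green Microtubule Cytoskeleton Dye, MitoTracker Red and Annexin V Alexa Fluor 680, with imaging on a CQ1 microscope at 37°C and 5% CO2 after compound addition. Tubulin, mitochondrial-mass and membrane-permeability phenotypes are per cents of healthy-nucleus cells.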

[1] = 12 h, 1 µM, compound concentration 1 uM, replicate 1
[2] = 12 h, 1 µM, compound concentration 1 uM, replicate 2
[3] = 12 h, 10 µM, compound concentration 10 uM, replicate 1
[4] = 12 h, 10 µM, compound concentration 10 uM, replicate 2
[5] = 24 h, 1 µM, compound concentration 1 uM, replicate 1
[6] = 24 h, 1 µM, compound concentration 1 uM, replicate 2
[7] = 24 h, 10 µM, compound concentration 10 uM, replicate 1
[8] = 24 h, 10 µM, compound concentration 10 uM, replicate 2
[9] = 48 h, 1 µM, compound concentration 1 uM, replicate 1
[10] = 48 h, 1 µM, compound concentration 1 uM, replicate 2
[11] = 48 h, 10 µM, compound concentration 10 uM, replicate 1
[12] = 48 h, 10 µM, compound concentration 10 uM, replicate 2

CC(C)(O)CNc1ncc(-c2ccnc(Nc3ccnc(Cl)c3)n2)c(CC2CC2)n1
Population Apoptotic (%) [1]: 44% | Population Fragmented Nuclei (%) [1]: 9% | Population Healthy Nuclei (%) [1]: 71% | Population Hoechst High Intensity Objects (%) [1]: 3% | Population Membrane Permeable-Phenotype (%) [1]: 8% | Population Mitochondria Different-Phenotype (%) [1]: 24% | Population Mitotic Cells (%) [1]: 55% | Population Normal (%) [1]: 96% | Population Pyknosed Nuclei (%) [1]: 18% | Population Tubulin-Different-Phenotype (%) [1]: 19% | Total Cell Count [1]: 182 | Population Apoptotic (%) [2]: 9% | Population Healthy Nuclei (%) [2]: 78% | Population Hoechst High Intensity Objects (%) [2]: 5% | Population Membrane Permeable-Phenotype (%) [2]: 5% | Population Mitochondria Different-Phenotype (%) [2]: 17% | Population Mitotic Cells (%) [2]: 90% | Population Normal (%) [2]: 94% | Population Pyknosed Nuclei (%) [2]: 12% | Population Tubulin-Different-Phenotype (%) [2]: 14% | Total Cell Count [2]: 97 | Population Apoptotic (%) [3]: 50% | Population Fragmented Nuclei (%) [3]: 18% | Population Healthy Nuclei (%) [3]: 42% | Population Hoechst High Intensity Objects (%) [3]: 14% | Population Membrane Permeable-Phenotype (%) [3]: 24% | Population Mitochondria Different-Phenotype (%) [3]: 90% | Population Mitotic Cells (%) [3]: 50% | Population Normal (%) [3]: 85% | Population Pyknosed Nuclei (%) [3]: 38% | Population Tubulin-Different-Phenotype (%) [3]: 100% | Total Cell Count [3]: 202 | Population Apoptotic (%) [4]: 15% | Population Fragmented Nuclei (%) [4]: 10% | Population Healthy Nuclei (%) [4]: 64% | Population Hoechst High Intensity Objects (%) [4]: 7% | Population Membrane Permeable-Phenotype (%) [4]: 28% | Population Mitochondria Different-Phenotype (%) [4]: 96% | Population Mitotic Cells (%) [4]: 84% | Population Normal (%) [4]: 92% | Population Pyknosed Nuclei (%) [4]: 26% | Total Cell Count [4]: 93 | Population Apoptotic (%) [5]: 35% | Population Fragmented Nuclei (%) [5]: 6% | Population Healthy Nuclei (%) [5]: 75% | Population Hoechst High Intensity Objects (%) [5]: 3% | Population Membrane Permeable-Phenotype (%) [5]: 5% | Population Mitochondria Different-Phenotype (%) [5]: 22% | Population Mitotic Cells (%) [5]: 64% | Population Normal (%) [5]: 96% | Population Pyknosed Nuclei (%) [5]: 18% | Population Tubulin-Different-Phenotype (%) [5]: 10% | Total Cell Count [5]: 196 | Population Apoptotic (%) [6]: 20% | Population Fragmented Nuclei (%) [6]: 11% | Population Healthy Nuclei (%) [6]: 74% | Population Hoechst High Intensity Objects (%) [6]: 4% | Population Membrane Permeable-Phenotype (%) [6]: 10% | Population Mitochondria Different-Phenotype (%) [6]: 20% | Population Mitotic Cells (%) [6]: 80% | Population Normal (%) [6]: 95% | Population Pyknosed Nuclei (%) [6]: 15% | Population Tubulin-Different-Phenotype (%) [6]: 16% | Total Cell Count [6]: 136 | Population Apoptotic (%) [7]: 52% | Population Fragmented Nuclei (%) [7]: 26% | Population Healthy Nuclei (%) [7]: 22% | Population Hoechst High Intensity Objects (%) [7]: 12% | Population Membrane Permeable-Phenotype (%) [7]: 47% | Population Mitochondria Different-Phenotype (%) [7]: 100% | Population Mitotic Cells (%) [7]: 47% | Population Normal (%) [7]: 87% | Population Pyknosed Nuclei (%) [7]: 51% | Population Tubulin-Different-Phenotype (%) [7]: 100% | Total Cell Count [7]: 240 | Population Apoptotic (%) [8]: 47% | Population Fragmented Nuclei (%) [8]: 14% | Population Healthy Nuclei (%) [8]: 40% | Population Hoechst High Intensity Objects (%) [8]: 14% | Population Mitochondria Different-Phenotype (%) [8]: 89% | Population Mitotic Cells (%) [8]: 52% | Population Normal (%) [8]: 85% | Population Pyknosed Nuclei (%) [8]: 44% | Total Cell Count [8]: 105 | Population Apoptotic (%) [9]: 45% | Population Fragmented Nuclei (%) [9]: 6% | Population Hoechst High Intensity Objects (%) [9]: 2% | Population Membrane Permeable-Phenotype (%) [9]: 9% | Population Mitochondria Different-Phenotype (%) [9]: 10% | Population Mitotic Cells (%) [9]: 54% | Population Normal (%) [9]: 97% | Population Pyknosed Nuclei (%) [9]: 17% | Population Tubulin-Different-Phenotype (%) [9]: 7% | Total Cell Count [9]: 130 | Population Apoptotic (%) [10]: 50% | Population Fragmented Nuclei (%) [10]: 13% | Population Healthy Nuclei (%) [10]: 76% | Population Hoechst High Intensity Objects (%) [10]: 3% | Population Membrane Permeable-Phenotype (%) [10]: 17% | Population Mitochondria Different-Phenotype (%) [10]: 24% | Population Mitotic Cells (%) [10]: 50% | Population Normal (%) [10]: 96% | Population Pyknosed Nuclei (%) [10]: 10% | Population Tubulin-Different-Phenotype (%) [10]: 22% | Total Cell Count [10]: 90 | Population Apoptotic (%) [11]: 82% | Population Fragmented Nuclei (%) [11]: 35% | Population Healthy Nuclei (%) [11]: 12% | Population Hoechst High Intensity Objects (%) [11]: 15% | Population Membrane Permeable-Phenotype (%) [11]: 50% | Population Mitochondria Different-Phenotype (%) [11]: 90% | Population Mitotic Cells (%) [11]: 17% | Population Normal (%) [11]: 84% | Population Pyknosed Nuclei (%) [11]: 51% | Population Tubulin-Different-Phenotype (%) [11]: 100% | Total Cell Count [11]: 308 | Population Apoptotic (%) [12]: 61% | Population Fragmented Nuclei (%) [12]: 19% | Population Healthy Nuclei (%) [12]: 23% | Population Hoechst High Intensity Objects (%) [12]: 17% | Population Membrane Permeable-Phenotype (%) [12]: 100% | Population Mitochondria Different-Phenotype (%) [12]: 100% | Population Mitotic Cells (%) [12]: 38% | Population Normal (%) [12]: 82% | Population Pyknosed Nuclei (%) [12]: 56% | Total Cell Count [12]: 141
